According to ChEMBL document CHEMBL1121681, “Synthesis and antiviral activity of certain 9-beta-D-ribofuranosylpurine-6-carboxamides” (1981):

Key:
[1] = test system: Laryngeal epithelioma cell line; experiment: In vitro antiviral activity against HSV-1 virus in human laryngeal epithelioma cell line / 320 toxic level; type: functional
[2] = test system: Laryngeal epithelioma cell line; experiment: In vitro antiviral activity against Para 3 virus in human laryngeal epithelioma cell line / 320 toxic level; type: functional
[3] = test system: Laryngeal epithelioma cell line; experiment: In vitro antiviral activity against V V virus human laryngeal epithelioma cell line / 320 toxic level; type: functional
[4] = test system: Laryngeal epithelioma cell line; experiment: In vitro antiviral activity against VSV virus in human laryngeal epithelioma cell line / 320 toxic level; type: functional
[5] = test system: Laryngeal epithelioma cell line; experiment: In vitro antiviral activity against COXB1 virus in human laryngeal epithelioma cell line / 320 toxic level; type: functional
Vero [6] = experiment: In vitro antiviral activity against COXB1 virus in (vero) V cells of african green monkey kidney / 1000 toxic level; type: functional, Chlorocebus sabaeus
Vero [7] = experiment: In vitro antiviral activity against HSV-1 virus in (vero) V cells of african green monkey kidney / 1000 toxic level; type: functional, Chlorocebus sabaeus
Vero [8] = experiment: In vitro antiviral activity against Para 3 virus in (vero) V cells of african green monkey kidney / 1000 toxic level; type: functional, Chlorocebus sabaeus
Vero [9] = experiment: In vitro antiviral activity against V V virus in (vero) V cells of african green monkey kidney / 1000 toxic level; type: functional, Chlorocebus sabaeus
Vero [10] = experiment: In vitro antiviral activity against VSV virus in (vero) V cells of african green monkey kidney / 1000 toxic level; type: functional, Chlorocebus sabaeus
[11] = test system: Laryngeal epithelioma cell line; experiment: In vitro antiviral activity against COXB1 virus in human laryngeal epithelioma cell line / 1000 toxic level; type: functional
[12] = test system: Laryngeal epithelioma cell line; experiment: In vitro antiviral activity against HSV-1 virus in human laryngeal epithelioma cell line / 1000 toxic level; type: functional
[13] = test system: Laryngeal epithelioma cell line; experiment: In vitro antiviral activity against Para 3 virus in human laryngeal epithelioma cell line / 1000 toxic level; type: functional
[14] = test system: Laryngeal epithelioma cell line; experiment: In vitro antiviral activity against V V virus human laryngeal epithelioma cell line / 1000 toxic level; type: functional
[15] = test system: Laryngeal epithelioma cell line; experiment: In vitro antiviral activity against VSV virus in human laryngeal epithelioma cell line / 1000 toxic level; type: functional
Vero [16] = experiment: In vitro antiviral activity against COXB1 virus in (vero) V cells of african green monkey kidney; type: functional, Chlorocebus sabaeus
Vero [17] = experiment: In vitro antiviral activity against HSV-1 virus in (vero) V cells of african green monkey kidney; type: functional, Chlorocebus sabaeus
Vero [18] = experiment: In vitro antiviral activity against V V virus in (vero) V cells of african green monkey kidney; type: functional, Chlorocebus sabaeus
Vero [19] = experiment: In vitro antiviral activity against VSV virus in (vero) V cells of african green monkey kidney; type: functional, Chlorocebus sabaeus
[20] = test system: Laryngeal epithelioma cell line; experiment: In vitro antiviral activity against COXB1 virus in human laryngeal epithelioma cell line; type: functional
[21] = test system: Laryngeal epithelioma cell line; experiment: In vitro antiviral activity against Para 3 virus in human laryngeal epithelioma cell line; type: functional
[22] = test system: Laryngeal epithelioma cell line; experiment: In vitro antiviral activity against V V virus in human laryngeal epithelioma cell line; type: functional
[23] = test system: Laryngeal epithelioma cell line; experiment: In vitro antiviral activity against VSV virus in human laryngeal epithelioma cell line; type: functional
[24] = test system: Laryngeal epithelioma cell line; experiment: In vitro antiviral activity against HSV-1 virus in human laryngeal epithelioma cell line; type: functional
Rift Valley fever virus [25] = experiment: Percent increase in survival rate of Rift Valley fever virus infected mice on day 21, by administering 100 (mg/kg)/day of compound; type: functional
Vero [26] = experiment: In vitro antiviral activity against COXB1 virus in (vero) V cells; type: functional, Chlorocebus sabaeus
Vero [27] = experiment: In vitro antiviral activity against Para 3 virus in (vero) V cells of african green monkey kidney; type: functional, Chlorocebus sabaeus
Vero [28] = experiment: In vitro antiviral activity against VSV virus in (vero) V cells; type: functional, Chlorocebus sabaeus
[29] = test system: Laryngeal epithelioma cell line; experiment: In vitro antiviral activity against Para 3 virus in human laryngeal epithelioma cell line / 100 toxic level; type: functional
[30] = test system: Laryngeal epithelioma cell line; experiment: In vitro antiviral activity against VSV virus in human laryngeal epithelioma cell line / 100 toxic level; type: functional
[31] = test system: Laryngeal epithelioma cell line; experiment: In vitro antiviral activity against Vaccinia virus human laryngeal epithelioma cell line / 100 toxic level; type: functional
[32] = test system: Laryngeal epithelioma cell line; experiment: In vitro antiviral activity against Cox B1 virus in human laryngeal epithelioma cell line / 100 toxic level; type: functional
[33] = test system: Laryngeal epithelioma cell line; experiment: In vitro antiviral activity against HSV-1 virus in human laryngeal epithelioma cell line / 100 toxic level; type: functional
Vero [34] = experiment: In vitro antiviral activity against Cox B1 virus in (vero) V cells of african green monkey kidney / 320 toxic level; type: functional, Chlorocebus sabaeus
Vero [35] = experiment: In vitro antiviral activity against Vaccinia virus in (vero) V cells of african green monkey kidney / 320 toxic level; type: functional, Chlorocebus sabaeus
Vero [36] = experiment: In vitro antiviral activity against HSV-1 virus in (vero) V cells of african green monkey kidney / 320 toxic level; type: functional, Chlorocebus sabaeus
Vero [37] = experiment: In vitro antiviral activity against VSV virus in (vero) V cells of african green monkey kidney / 320 toxic level; type: functional, Chlorocebus sabaeus
Rift Valley fever virus [38] = experiment: Inhibition of growth of Rift Valley fever virus in vero cells by administering 250 ug/mL of compound; type: functional, Chlorocebus sabaeus
Rift Valley fever virus [39] = experiment: Percent increase in survival rate of Rift Valley fever virus infected mice on day 21, by administering 50 (mg/kg)/day of compound; type: functional
Vero [40] = experiment: Inhibition of growth of Pichinde virus in vero cells by administering 250 ug/mL of compound; type: functional, Chlorocebus sabaeus
In short: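 Pichinde virus was adsorbed to Vero monolayers in 24-well cultures for 1 h at 37 °C. Cells were overlaid with agar containing compound dilutions and incubated at 37 °C with CO2. Plaques were counted after crystal violet staining to give inhibition of viral growth.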

Vero [41] = experiment: Inhibition of growth of Rift Valley fever virus in vero cells by administering 500 ug/mL of compound; type: functional, Chlorocebus sabaeus
[42] = test system: Laryngeal epithelioma cell line; experiment: In vitro antiviral activity against vaccinia virus human laryngeal epithelioma cell line / 320 toxic level; type: functional
[43] = test system: Laryngeal epithelioma cell line; experiment: In vitro antiviral activity against Cox B1 virus in human laryngeal epithelioma cell line / 320 toxic level; type: functional
Vero [44] = experiment: In vitro antiviral activity against vaccinia virus in (vero) V cells of african green monkey kidney / 320 toxic level; type: functional, Chlorocebus sabaeus
Vero [45] = experiment: In vitro antiviral activity against Para 3 virus in (vero) V cells of african green monkey kidney / 320 toxic level; type: functional, Chlorocebus sabaeus

N#Cc1ncnc2c1ncn2C1O[C@H](CO)[C@@H](O)[C@H]1O (stereo partly drawn) gave a Virus rating [1] of 0.8, a Virus rating [2] of 1.2 and a Virus rating [3] of 1. For the same compound, the Virus rating [4] was 0.8, the Virus rating [5] was 1 and the Virus rating (Vero [6]) was 0. For the same compound, the Virus rating (Vero [7]) was 0.4, the Virus rating (Vero [8]) was 0 and the Virus rating (Vero [9]) was 1. The Virus rating (Vero [10]) was 0.
For OC[C@H]1O[C@@H](n2cnc3c(Cl)ncnc32)[C@H](O)[C@@H]1O, the Virus rating [11] was 1, the Virus rating [12] was 0.6 and the Virus rating [13] was 1.3. For the same compound, the Virus rating [14] was 0.8, the Virus rating [15] was 0.3 and the Virus rating (Vero [16]) was 0.4. It also gave a Virus rating (Vero [17]) of 0.9, a Virus rating (Vero [18]) of 1.5 and a Virus rating (Vero [19]) of 0.5.
With OC[C@H]1OC(n2cnc3c(I)ncnc32)[C@H](O)[C@@H]1O (stereo partly drawn) the Virus rating [1] was 1.6, the Virus rating [2] was 0.6 and the Virus rating [3] was 0.8. For the same compound, the Virus rating [4] was 0.9, the Virus rating [5] was 1 and the Virus rating (Vero [6]) was 0.1. For the same compound, the Virus rating (Vero [7]) was 1, the Virus rating (Vero [8]) was 0.7 and the Virus rating (Vero [9]) was 1.2. The Virus rating (Vero [10]) was 0.
With NC(=O)c1ncn([C@@H]2O[C@H](CO)[C@@H](O)[C@H]2O)n1 [RIBAVIRIN] the Virus rating [20] was 1.1, the Virus rating [21] was 1.4 and the Virus rating [22] was 1.2. The Virus rating [23] was 1.6, the Virus rating [24] was 1.2 and the ILS (Rift Valley fever virus [25]) was 70%. For the same compound, the Virus rating (Vero [26]) was 0.6, the Virus rating (Vero [17]) was 0.6 and the Virus rating (Vero [27]) was 1.3. The Virus rating (Vero [18]) was 1.2 and the Virus rating (Vero [28]) was 0.8.
Compound NC(=S)c1ncnc2c1ncn2C1O[C@H](CO)[C@@H](O)[C@H]1O (stereo partly drawn) has a Virus rating [29] of 1.3, a Virus rating [30] of 0.7 and a Virus rating [31] of 1.2. For the same compound, the Virus rating [32] was 1.1, the Virus rating [33] was 0.4 and the Virus rating (Vero [34]) was 1. The Virus rating (Vero [35]) was 0.8, the Virus rating (Vero [36]) was 1.1 and the Virus rating (Vero [37]) was 0.5.
Work on NC(=O)c1ncnc2c1ncn2C1O[C@H](CO)[C@@H](O)[C@H]1O (stereo partly drawn) yielded a Virus rating [1] of 0.6, a Virus rating [2] of 1.4 and a Virus rating [3] of 1.1. The Virus rating [4] was 1.2, the Virus rating [5] was 0.9 and the Inhibition (Rift Valley fever virus [38]) was 90%. It also gave an ILS (Rift Valley fever virus [39]) of 55%, an Inhibition (Vero [40]) of 90% and an Inhibition (Vero [41]) of 99%. For the same compound, the Virus rating (Vero [16]) was 0.4, the Virus rating (Vero [17]) was 0.6 and the Virus rating (Vero [27]) was 0. It also gave a Virus rating (Vero [18]) of 1.5 and a Virus rating (Vero [19]) of 0.
Nc1ncnc2c(N[C@@H]3O[C@H](CO)[C@@H](O)[C@@H]3O)ncnc12 showed a Virus rating [42] of 1.3, a Virus rating [1] of 1.6 and a Virus rating [2] of 1.5. It also gave a Virus rating [4] of 1.5, a Virus rating [43] of 1 and a Virus rating (Vero [34]) of 0.6. For the same compound, the Virus rating (Vero [44]) was 1.4, the Virus rating (Vero [36]) was 0.8 and the Virus rating (Vero [45]) was 0.7. For the same compound, the Virus rating (Vero [37]) was 0.6.
